ChEMBL document CHEMBL1148152, “Syncarpamide, a new antiplasmodial (+)-norepinephrine derivative from Zanthoxylum syncarpum” (J Nat Prod, 2004)
pIC50: −log10 of the molar value. Active and inactive are the calls of the source. No cut-off for these calls is given here.

Assays:
Plasmodium falciparum [1] = test: Antiplasmodial activity against Plasmodium falciparum W2; assay type: functional, organism-based
Plasmodium falciparum [2] = test: Antiplasmodial activity against Plasmodium falciparum D6; assay type: functional, organism-based
Staphylococcus aureus [3] = test: Antibacterial activity against Staphylococcus aureus ATCC 33591 by antimicrobial susceptibility test; assay type: functional, organism-based
How it was run: (§1)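 Modified 96-well microplate broth assay run on purified compounds, giving IC50 and MIC values, against ATCC strains C. albicans 90028, C. neoformans 90113, and S. aureus 6535 and 33591. Amphotericin B and rifampin served as positive controls, with DMSO as the negative control.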

Cryptococcus neoformans = test: […] activity against Cryptococcus neoformans ATCC 90113 by antimicrobial susceptibility test; assay type: functional, organism-based; how it was run: as §1
Candida albicans = test: Antifungal activity against Candida albicans B311 ATCC 90028 by antimicrobial susceptibility test; assay type: functional, organism-based; how it was run: as §1
Staphylococcus aureus [4] = test: Antibacterial activity against Staphylococcus aureus ATCC 6535 by antimicrobial susceptibility test; assay type: functional, organism-based; how it was run: as §1
Vero [5] = test: Cytotoxicity against african green monkey Vero cells at 56.42 uM; assay type: cell-based; details: chlorocebus sabaeus
Vero [6] = test: Cytotoxicity against african green monkey Vero cells; assay type: cell-based; details: chlorocebus sabaeus
How it was run: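 Cytotoxicity assay with doxorubicin and 5-fluorouracil as positive controls and DMSO as the vehicle (negative) control.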

pIC50 (Plasmodium falciparum [1]) | pIC50 (Plasmodium falciparum [2]) | Structure (SMILES) | Activity (Plasmodium falciparum [1]) | Activity (Plasmodium falciparum [2]) | Activity (Staphylococcus aureus [3]) | Activity (Cryptococcus neoformans) | Activity (Candida albicans) | Activity (Staphylococcus aureus [4]) | Activity (Vero [5]) | Activity (Vero [6])
 |  | CC(C)(O)[C@@H]1Cc2cc3ccc(=O)oc3cc2O1 | inactive | inactive | inactive | inactive | inactive | inactive |  | 
6.06 | 5.84 | COc1c(O)ccc2c1cnc1c3cc4c(cc3ccc21)OCO4 [DECARINE] |  |  | Active | Active |  | Active | Active | Not Active
5.51 | 5.69 | COc1ccc([C@@H](CNC(=O)/C=C/c2ccccc2)OC(=O)/C=C/c2ccccc2)cc1OC [SYNCARPAMIDE] |  |  |  |  |  |  |  | Not Active
